In ChEMBL document CHEMBL4513216, “Probing the Open Global Health Chemical Diversity Library for Multistage-Active Starting Points for Next-Generation Antimalarials” (ACS Infect Dis, 2020):

Assay: Toxicity liver stage against HepG2, at 10uM
Assay type: cell-based
Set-up: test concentration 10 uM, cell line HepG2-A16-CD81EGFP
Conditions: human, HepG2-A16-CD81EGFP cells; read-out: INHIBITION
How it was run: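 Uninfected HepG2-A16-CD81EGFP cells, 3 × 10^3 per well, 1536-well, plated on prespotted compound at 10 μM final, parasite-free screening media added to match infected plates; puromycin 10 μM positive, DMSO 0.5% negative; run in parallel with 48 h PbLuc assay at 37 °C, 5% CO2; viability by CellTiter-Glo luminescence, normalized to controls.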

SMILES | cytotoxicity at 10 µM [%]
O=C(CCO)N1CC[C@@H]2CN(C(=O)c3ccco3)CCO[C@@H]2C1 | -72.6
CSc1ccc(OCCN2CCC(n3cncn3)CC2)cc1 | -12.6
Cc1nc(CN2CCN(c3nc4c(s3)c(C)nn4C)CC2)cs1 | 15.6
CCc1nnc(Nc2cc(C)nc(C3CCN(c4ccncn4)C3)n2)s1 (configuration not stated) | 4.38
CSc1ccc(C(C(=O)O)N2CCCC2)cc1 (configuration not stated) | 1.16
Cc1noc([C@@]23CCO[C@@H]2CCN(C(=O)c2cc(C)c(C)s2)C3)n1 | 8.73
c1nc(N2CCc3nc[nH]c3C2)c2cc[nH]c2n1 | -5.71
CN(C)c1ncc2c(n1)CCCC2NC(=O)c1ccsc1 (configuration not stated) | 10
CN(CCc1ccccn1)C(=O)c1cn2c(n1)CNCC2 | -43.5
COCC(=O)N1CCC(c2nccn2CC2CC2)CC1 | -14.6
CCc1nc2c(c(N(C)Cc3nncn3CCOC)n1)CCNCC2 | -7.63
CCOC(=O)CCCNc1nc(C(C)(C)C)nc2c1cnn2C | -0.627
O=C(C1CC1)N1C[C@H]2CCCN(S(=O)(=O)c3ccc(Cl)s3)[C@H]2C1 | 8.26
COc1cc(N2CCN(Cc3ccsc3)C(CCO)C2)nc(N)n1 (configuration not stated) | 2.45
Cc1cccc(OCCNC(=O)CN2CCCC2c2noc(C)n2)c1 (configuration not stated) | -8.6
COc1ccc(CN2CCO[C@H]3[C@H](OCc4ccncc4)CC[C@@H]32)cc1 | -30.9
Cc1ccc(C(CCNCCN(C)C)C2CCOC(C)(C)C2)cc1 (configuration not stated) | 3.46
Cc1cc(-c2nn(C)c(Cl)c2CN2CCOCC2CC(=O)O)no1 (configuration not stated) | -12.2
CCc1nnsc1C(=O)NCCC1CCCN(C(C)C)C1 (configuration not stated) | 4.95
c1cc(NCc2cscn2)cc(OCCN2CCCCC2)c1 | -20.7
O=C(O)c1cn2cc(C(F)(F)F)ccc2n1 | 3.52

SMILES | cytotoxicity at 10 µM [%]
Cn1cc(C2CC(=O)NC23CCN(Cc2nccs2)CC3)cn1 (configuration not stated) | 1.06
COCC(=O)N1CCN(Cc2cccnc2)c2ncccc2C1 | 10.2
OC(COc1ccccc1)CN1CCc2c(ncn2C2CC2)C1 (configuration not stated) | 2.48
Cc1ncc(CN(C)C)c(C2CCCN2c2ncccn2)n1 (configuration not stated) | -0.6
Cc1cc(C(=O)N2C[C@@H]3COC[C@]3(COCc3cccnc3)C2)no1 | -16.1
Cn1cnnc1CN1CCC2(CCC(=O)N(Cc3ccccn3)C2)CC1 | 7.82
Cc1nc(-c2ccc(C(=O)O)cc2)cc(C2CCCN(C(C)C)C2)n1 (configuration not stated) | -10.2
O[C@H]1CN(Cc2ccnc(N3CCCC3)n2)CC[C@@]12CCCO2 | 3.62
Cc1csc(N2CCN(Cc3nccn3C)CC2C)n1 (configuration not stated) | -0.274
CC(C)=CCN1C[C@@H]2CC[C@H]1CN(C(=O)c1ccc3nc[nH]c3c1)C2 | -1.31
Cc1cc(-c2cnc(NCc3cccnc3)nc2C(C)(C)C)on1 | 49.6
C[C@@H]1CN(C2CCN(Cc3cnc(-c4cccs4)nc3)CC2)C[C@H](C)O1 | -13.7
COc1cccc(CN2C[C@@H]3COC[C@]3(COCc3ccncc3)C2)c1 | 3.52
CN(C)CCN1CC(C(=O)NCc2cccc(-n3cccn3)c2)CC1=O (configuration not stated) | -0.0342
CC(C)n1ccnc1CN1CCCC1c1cccc(-n2ccnc2)n1 (configuration not stated) | -25.1
O=C(O)c1c(-c2cccnc2)ncc2c1CCN(Cc1cccnc1)C2 | -3.14
Cc1cccc2[nH]c(C3CCN(C(=O)c4cccnn4)CC3)nc12 | 11.2
O=C(CN1CCSC(c2ccccc2)C1)NCc1ccccn1 (configuration not stated) | 14.5
C1CCN(CCOC2CCNCC2)C1 | 6.59
CCc1nc(C2CCCN2Cc2nc(C(C)(C)C)no2)no1 (configuration not stated) | 12.9
COCCN(C)Cc1cc(Cl)ccc1OCC(O)CN1CCCCCC1 (configuration not stated) | 1.76

SMILES | cytotoxicity at 10 µM [%]
COc1ncc(Cl)c(NCc2ccc([S+](C)[O-])cc2)n1 (configuration not stated) | -4.18
CCc1cc(=O)[nH]c(-c2ccc(NCCc3ccc(O)cc3)nc2)n1 | 61.1
CC(=O)NC1(C(=O)N2CCC(Nc3cccnn3)CC2)CCCCC1 | -5.26
CCOC1CCN(C(=O)NCc2ccc(CN3CCOCC3)cc2)CC1 | 7.31
CCc1nc(CN(C)c2nccc(N3CCCC(O)C3)n2)no1 (configuration not stated) | 0.324
Cn1ccc(C(=O)N2CCCC(Cc3cccc4cccnc34)C2)n1 (configuration not stated) | -8.44
CC(C)N(C)Cc1cnc2n1CCN(Cc1ccc(F)cc1)C2 | 1.44
CC(c1nccs1)N(C)C(=O)c1cc(CN(C)Cc2ccccc2)on1 (configuration not stated) | 12.2
Cc1cc(C2CCCN2C(=O)NCc2cccnc2N(C)C)on1 (configuration not stated) | -8.1
Cc1ncsc1C(=O)N1CCN(CCC(C)C)CC1 | 9.34
CCC1CN(C(=O)c2[nH]nc(C)c2Br)CCO1 (configuration not stated) | -3.22
C[C@H](N)Cn1nc(-c2cccs2)oc1=O | -1.94
Cc1ccc(-c2nnc(CN3CCc4cnc(C)nc4C3)o2)cc1 | -6.95
CC(C)N1CCO[C@@H]2CN(C(=O)Cc3cccs3)CC[C@@H]2C1 | -120
COCCNC(=O)C[C@@H]1COC[C@H]2CN(CC3CCOCC3)C[C@@H]12 | -92.9
O=C(c1ccoc1)N1CC[C@@H]2O[C@@H](COCC3CCOCC3)CC[C@@H]21 | -76.2
CCNc1nc2cn(-c3cccc(OC)c3)c(=O)c-2c[nH]1 | 8.65
COCc1ncn2c1CN(S(=O)(=O)c1cccc(OC)c1)CC2 | 3.47
Cc1noc(C)c1CN1C[C@@H]2COC[C@@H](CC(=O)N3CCCCO3)[C@@H]2C1 | -72.4
COCCN1CCc2ncnc(NC(C)C)c2CC1 | 2.13
Cc1cnc(-c2nc(O)c3c(n2)CN(C(=O)C2CCCC2)CC3)cn1 | -1.39

SMILES | cytotoxicity at 10 µM [%]
O=C(c1ccccn1)N1CCn2cnc(COCC3CC3)c2C1 | 11.4
O=C(NCC1(O)CCSCC1)c1ccoc1 | -6.61
NC(=O)C1CCN(C(=O)c2cccc(CN3CCOCC3)c2)CC1 | -20
CCOc1cccc(C(=O)N(CCC#N)Cc2ccccn2)c1 | 5.42
COc1cccc(C2CCCN2C(=O)c2cc3c(nc2OC)CCC3)c1 (configuration not stated) | -10.2
COc1cc(C(=O)N2CC(Oc3ccccc3Cl)C2)ccn1 | -3.52
Cc1cc(Cn2cc(C#N)c(=O)c3ccccc32)on1 | 8.83
CC(C)Cn1cncc1-c1nc2c([nH]1)CC(C)(C)CNC2=O | -1.41
CC(c1ccon1)N(C)C(=O)C1CCN(C(=O)C2CCC2)CC1 (configuration not stated) | 7.13
O=C(NCCCO)Nc1cnc2cc(Cl)ccc2c1O | 2.05
N#CCCCS(=O)(=O)NC1(c2cccc(Cl)c2)CC1 | -1.39
CCc1ccc(O)c(C(=O)NC2CCN(Cc3ccncc3)CC2)c1 | 5.52
C[C@@H]1CN2C[C@H](O)CC2CN1Cc1ccc2nccnc2c1 (some centres not stated) | 5.62
CCN(Cc1cc(=O)n2cc(Br)ccc2n1)C1CC1 | 7.95
Cc1cccc(Nc2c(C#N)c(=O)n(C)c(=O)n2C)c1 | -7.48
CC(=O)NC(C(=O)N1CCn2cncc2C1)C(C)C (configuration not stated) | -14.7
CCOc1ccc(CC(=O)N2CCCC(n3nc(C)nc3C)C2)cc1 (configuration not stated) | -3.18
COC(=O)c1ccc(CCn2cnc(C#N)n2)cc1 | -3.15
O=C1CCCN1CC1CCCCN1C(=O)Nc1cccnc1 (configuration not stated) | -0.123
